Results of several laboratories.
Protocols differ between the studies behind these lines.
Action: inhibitor
DRD3: D(3) dopamine receptor (DRD3, Homo sapiens, UniProt P35462)
CA12: Carbonic anhydrase 12 (CA12, Homo sapiens, UniProt O43570)
USP51: Ubiquitin carboxyl-terminal hydrolase 51 (USP51, Homo sapiens, UniProt Q70EK9)
SLC6A3: Sodium-dependent dopamine transporter (SLC6A3, Homo sapiens, UniProt Q01959)

| SMILES | target | observed | technique | cells | concentration | inhibition [%] |
| --- | --- | --- | --- | --- | --- | --- |
| Cc1[nH]n(-c2ccc([N+](=O)[O-])cc2)c(=O)c1C=NCCN1CCN(C(=O)c2cccc(F)c2)CC1 | DRD3 | enzyme activity |  |  | 10 µM | -24.9 |
| CCOC(=O)C1CSc2[nH]c(=O)sc2C1c1cn(-c2ccccc2)nc1-c1ccc(C)cc1 (stereo not drawn) | CA12 | enzyme activity | absorbance |  | 10 µM | 83.1 |
| CC(C)(COP(=O)(O)OP(=O)(O)OC[C@H]1O[C@@H](n2cnc3c(N)ncnc32)[C@H](O)[C@@H]1OP(=O)(O)O)[C@@H](O)C(=O)NCCC(=O)NCCS | Histone acetyltransferase KAT2A (KAT2A, Homo sapiens, UniProt Q92830) | enzyme activity | mobility shift |  | 10 µM | 29 |
| COc1ccc(-c2cc(=O)c3c(O)cc(O[C@@H]4O[C@H](CO[C@@H]5O[C@@H](C)[C@H](O)[C@@H](O)[C@H]5O)[C@@H](O)[C@H](O)[C@H]4O)cc3o2)cc1O | USP51 | enzyme activity |  |  | 5 µM | 0 |
| c1ccc(CCC2CCN(CCCn3nnnc3C(c3ccccc3)c3ccccc3)CC2)cc1 | SLC6A3 | transporter uptake |  | HEK293 | 1 µM | 68.3 |
| COc1ccc(N2CCN(CC(O)COc3ccc(C(C)=O)cc3OC)CC2)cc1 (stereo not drawn) | DRD3 | enzyme activity |  |  | 10 µM | 0.2 |
| NC(=O)NC1NC(=O)NC1=O (stereo not drawn) | USP51 | enzyme activity |  |  | 5 µM | 13 |
| CCOC(=O)C1CSc2[nH]c(=O)sc2C1c1cn(-c2ccccc2)nc1-c1ccccc1 (stereo not drawn) | CA12 | enzyme activity | absorbance |  | 0.1 µM | 27.5 |
| Clc1ccc(C(c2ccccc2)c2nnnn2CCCCN2CCC(CCc3ccccc3)CC2)cc1 (stereo not drawn) | SLC6A3 | transporter uptake |  | HEK293 | 1 µM | 74.6 |
| O=C(c1cccc(Cl)c1)N1CCN(CCNc2cc(=O)oc3ccccc23)CC1 | DRD3 | enzyme activity |  |  | 10 µM | -11.3 |
| O=c1ccc2cc3ccoc3cc2o1 | USP51 | enzyme activity |  |  | 5 µM | 0 |
| Fc1ccc(C(c2ccc(F)cc2)c2nnnn2CCCCN2CCC(c3ccccc3)CC2)cc1 | SLC6A3 | transporter uptake |  | HEK293 | 1 µM | 94.6 |
| CCOC(=O)C1CSc2[nH]c(=O)sc2C1c1cn(-c2ccccc2)nc1-c1ccc(Cl)cc1 (stereo not drawn) | CA12 | enzyme activity | absorbance |  | 10 nM | 27.6 |
| O=C[C@H](O)[C@@H](O)[C@H](O)CO (racemic) | USP51 | enzyme activity |  |  | 5 µM | 35 |
| c1ccc(CCC2CCN(CCCCn3nnnc3C(c3ccccc3)c3ccccc3)CC2)cc1 | SLC6A3 | transporter uptake |  | HEK293 | 1 µM | 80.3 |
| O=c1c(-c2ccc(O)cc2)coc2cc(O[C@@H]3O[C@H](CO)[C@@H](O)[C@H](O)[C@H]3O)ccc12 | USP51 | enzyme activity |  |  | 5 µM | 39 |
| N#CC1CSc2[nH]c(=O)sc2C1c1cn(-c2ccccc2)nc1-c1ccc(Br)cc1 (stereo not drawn) | CA12 | enzyme activity | absorbance |  | 0.1 µM | 40.6 |
| Cc1cc(O)c2c(=O)c3c(O)cc(O)c4c5c(O)cc(O)c6c(=O)c7c(O)cc(C)c8c1c2c(c34)c(c78)c65 | USP51 | enzyme activity |  |  | 5 µM | 53 |
| CC(O)c1ccc(-c2ccc(CNCCc3c[nH]c4ccccc34)o2)cc1 (stereo not drawn) | DRD3 | enzyme activity |  |  | 10 µM | 31.3 |
| O=Cc1ccc(O[C@@H]2O[C@H](CO)[C@@H](O)[C@@H](O)[C@H]2O)cc1 | USP51 | enzyme activity |  |  | 5 µM | 28 |
| Cc1c(Cl)cccc1-c1ccc(CNCC(O)c2ccccc2)o1 (stereo not drawn) | DRD3 | enzyme activity |  |  | 10 µM | 21.5 |
| CNC(=O)c1cc(Oc2ccc(NC(=O)Nc3ccc(Cl)c(C(F)(F)F)c3)cc2)ccn1 | Tyrosine-protein kinase Lyn (Lyn, Mus musculus, UniProt P25911) | enzyme activity |  |  | 0.3 µM | 37 |
| Nc1[nH]cnc2ncnc1-2 | USP51 | enzyme activity |  |  | 5 µM | 33 |
| NS(=O)(=O)c1ccc(CCNCc2cccc3ccccc23)cc1 | DRD3 | enzyme activity |  |  | 10 µM | 39.3 |
